Here are results for two proteins from ChEMBL document CHEMBL1629653, “CMY-31 and CMY-36 cephalosporinases encoded by ColE1-like plasmids” (Antimicrob Agents Chemother, 2009).

Substrate in series [1]: CC1(C)S[C@@H]2[C@H](NC(=O)Cc3ccccc3)C(=O)N2[C@H]1C(=O)O
The conditions noted are these: Salmonella enterica subsp. enterica serovar Newport; AM17274.

Substrate in series [2]: CO/N=C(\C(=O)N[C@@H]1C(=O)N2C(C(=O)O)=C(COC(C)=O)CS[C@H]12)c1csc(N)n1
The conditions noted are these: Salmonella enterica subsp. enterica serovar Newport; AM17274.

Substrate in series [3]: O=C(Cc1cccs1)N[C@@H]1C(=O)N2C(C(=O)O)=C(/C=C/c3ccc([N+](=O)[O-])cc3[N+](=O)[O-])CS[C@H]12
The conditions noted are these: Salmonella enterica subsp. enterica serovar Newport; AM17274.

Substrate in series [4]: O=C(Cc1cccs1)N[C@@H]1C(=O)N2C(C(=O)[O-])=C(C[n+]3ccccc3)CS[C@H]12
The conditions noted are these: Salmonella enterica subsp. enterica serovar Newport; AM17274.

Substrate in series [5]: CC1(C)S[C@@H]2[C@H](NC(=O)Cc3ccccc3)C(=O)N2[C@H]1C(=O)O
As to conditions: Salmonella enterica subsp. enterica serovar Newport; AM17274. This is another data set of the same source.

Substrate in series [6]: O=C(Cc1cccs1)N[C@@H]1C(=O)N2C(C(=O)O)=C(/C=C/c3ccc([N+](=O)[O-])cc3[N+](=O)[O-])CS[C@H]12
As to conditions: Salmonella enterica subsp. enterica serovar Newport; AM17274. This is another data set of the same source.

Substrate in series [7]: O=C(Cc1cccs1)N[C@@H]1C(=O)N2C(C(=O)[O-])=C(C[n+]3ccccc3)CS[C@H]12
As to conditions: Salmonella enterica subsp. enterica serovar Newport; AM17274. The source holds these as a separate data set.

Substrate in series [8]: CC1(C)S[C@@H]2[C@H](NC(=O)Cc3ccccc3)C(=O)N2[C@H]1C(=O)O
The series is described as follows: (§1) Activity of Klebsiella pneumoniae HP205 cephalosporinase CMY-36 by spectrophotometry. The method, boiled down: (§2)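 CMY β-lactamases purified from sonicated, ultracentrifuge-clarified extracts of E. coli DH5α clones (pB-cmy36, pB-cmy2) by Q- then S-Sepharose ion exchange (>90% pure by SDS-PAGE); steady-state hydrolysis kinetics measured spectrophotometrically, CMY-2 run in parallel.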

Substrate in series [9]: CO/N=C(\C(=O)N[C@@H]1C(=O)N2C(C(=O)O)=C(COC(C)=O)CS[C@H]12)c1csc(N)n1
The series is described as §1. Put shortly: as §2

Substrate in series [10]: O=C(Cc1cccs1)N[C@@H]1C(=O)N2C(C(=O)O)=C(/C=C/c3ccc([N+](=O)[O-])cc3[N+](=O)[O-])CS[C@H]12
The description is as §1. Put shortly:
as §2

Substrate in series [11]: O=C(Cc1cccs1)N[C@@H]1C(=O)N2C(C(=O)[O-])=C(C[n+]3ccccc3)CS[C@H]12
Described as §1. Put shortly: as §2

Substrate in series [12]: CC1(C)S[C@@H]2[C@H](NC(=O)Cc3ccccc3)C(=O)N2[C@H]1C(=O)O
The series is described as follows: (§3) Ratio of Kcat to Km for Klebsiella pneumoniae cephalosporinase CMY-36 by spectrophotometry. The method, boiled down:
as §2

Substrate in series [13]: O=C(Cc1cccs1)N[C@@H]1C(=O)N2C(C(=O)O)=C(/C=C/c3ccc([N+](=O)[O-])cc3[N+](=O)[O-])CS[C@H]12
The description is as §3. Put shortly: as §2

Substrate in series [14]: O=C(Cc1cccs1)N[C@@H]1C(=O)N2C(C(=O)[O-])=C(C[n+]3ccccc3)CS[C@H]12
Described as §3. Put shortly:
as §2

For orientation: Km means the substrate concentration at which the rate is half of its maximum. By kcat is commonly meant the maximal rate divided by the concentration of active sites. Usually kcat/Km stands for the second-order rate constant that governs catalysis at low substrate concentration.

A value given as a limit tells only on which side of the number the result lay.

B1: Efflux transporter (Salmonella newport), Q3S5C3 (protein)
chain: MSWIVLLIAGLLEVVWAIGLKYTHGFTRLTPSIITIAAMIVSIAMLSWAMRTLPVGTAYAVWTGIGAVGAAITGILLLGESASPARLLSLGLIVAGIIGLKLSTH
B1: the Km is 0.3 µM in series [1] and 10 µM in [3]. The kcat in series [1] is 7.7 s⁻¹; in series [2], below 0.01 s⁻¹; in series [3] it was 960 s⁻¹; in [4], 310 s⁻¹. Further, the kcat/Km in series [5] is 2.57e+07 M⁻¹ s⁻¹; in [6] it was 9.6e+07 M⁻¹ s⁻¹; in [7], 2.1e+06 M⁻¹ s⁻¹.

B2: Class C beta-lactamase CMY-36 (Klebsiella pneumoniae), Q48435 (protein)
chain: MMKKSLCCALLLTASFSTFAAAKTEQQIADIVNRTITPLMQEQAIPGMAVAVIYQGKPYYFTWGKADIANNHPVTQQTLFELGSVSKTFNGVLGGDCIARGEIKLSDPVTKYWPELTGKQWQGIRLLHLATYTAGGLPLQIPDDVRDKAALLHFYQNWQPQWTPGAKRLYANSSIGLFGALAVKPSGMSYEEAMTRRVLQPLKLAHTWITVPENEQKDYAWGYREGKPVHVSPGQLDAEAYGVKSSVIDMARWVQANMDASHVQEKTLQQGIALAQSRYWRIGDMYQGLGWEMLNWPLKADSIINGSDSKVALAALPAVEVNPPAPAVKASWVHKTGSTGGFGSYVAFVPEKNLGIVMLANKSYPNPVRVEAAWRILEKLQ
Take B2: the Km in series [8] was 0.3 µM; in series [10] it was 7.3 µM; in [11], 150 µM. Further, the kcat was 9.1 s⁻¹ in [8], below 0.01 s⁻¹ in series [9], 910 s⁻¹ in series [10] and 360 s⁻¹ in series [11]. The kcat/Km came out at 3.03e+07 M⁻¹ s⁻¹ in series [12], 1.25e+08 M⁻¹ s⁻¹ in series [13] and 2.4e+06 M⁻¹ s⁻¹ in [14].
